Data from ChEMBL document CHEMBL3108666, “Cytotoxic and protein kinase inhibiting nakijiquinones and nakijiquinols from the sponge Dactylospongia metachromia” (J Nat Prod, 2014).
The source made the active and inactive calls. No cut-off for these calls is given here.

Assays:
[1] = target: T1, Proto-oncogene tyrosine-protein kinase Src (Homo sapiens, UniProt P12931); experiment: Inhibition of recombinant SRC (unknown origin) using casein as substrate assessed as incorporation of [gamma-33P]-ATP into substrate at 10 uM by radiometric assay
Procedure, shortened: (§1)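 Radiometric 33PanQinase format: recombinant kinase incubated with [γ-33P]ATP plus unlabeled ATP and kinase substrate; substrate-incorporated label measured by FlashPlate counting; compounds screened at 10 μM each across a 16-kinase panel.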

[2] = target: T2, Vascular endothelial growth factor receptor 2 (Homo sapiens, UniProt P35968); experiment: Inhibition of recombinant VEGFR2 (unknown origin) using poly(Glu,Tyr)4:1 as substrate assessed as incorporation of [gamma-33P]-ATP into substrate at 10 uM by radiometric assay; procedure, shortened: as §1
[3] = test system: L5178Y; experiment: Cytotoxicity against mouse L5178Y cells assessed as growth inhibition by MTT assay; format: functional, cell-based
Procedure, shortened: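 L5178Y mouse lymphoma cells; MTT microculture tetrazolium read-out, compared with untreated controls; media with 0.1% EGMME-DMSO as negative control; three independent experiments, each in triplicate.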

[4] = target: T3, Insulin-like growth factor 1 receptor (Homo sapiens, UniProt P08069); experiment: Inhibition of recombinant IGF1R (unknown origin) using Poly (Glu,Tyr) 4:1 as substrate assessed as incorporation of [gamma-33P]-ATP into substrate at 10 uM by radiometric assay; procedure, shortened: as §1
[5] = target: T4, Focal adhesion kinase 1 (Homo sapiens, UniProt Q05397); experiment: Inhibition of recombinant FAK (unknown origin) assessed as incorporation of [gamma-33P]-ATP into substrate at 10 uM by radiometric assay; procedure, shortened: as §1
Target sequence in this assay (Q05397 2-1052 limits assumed): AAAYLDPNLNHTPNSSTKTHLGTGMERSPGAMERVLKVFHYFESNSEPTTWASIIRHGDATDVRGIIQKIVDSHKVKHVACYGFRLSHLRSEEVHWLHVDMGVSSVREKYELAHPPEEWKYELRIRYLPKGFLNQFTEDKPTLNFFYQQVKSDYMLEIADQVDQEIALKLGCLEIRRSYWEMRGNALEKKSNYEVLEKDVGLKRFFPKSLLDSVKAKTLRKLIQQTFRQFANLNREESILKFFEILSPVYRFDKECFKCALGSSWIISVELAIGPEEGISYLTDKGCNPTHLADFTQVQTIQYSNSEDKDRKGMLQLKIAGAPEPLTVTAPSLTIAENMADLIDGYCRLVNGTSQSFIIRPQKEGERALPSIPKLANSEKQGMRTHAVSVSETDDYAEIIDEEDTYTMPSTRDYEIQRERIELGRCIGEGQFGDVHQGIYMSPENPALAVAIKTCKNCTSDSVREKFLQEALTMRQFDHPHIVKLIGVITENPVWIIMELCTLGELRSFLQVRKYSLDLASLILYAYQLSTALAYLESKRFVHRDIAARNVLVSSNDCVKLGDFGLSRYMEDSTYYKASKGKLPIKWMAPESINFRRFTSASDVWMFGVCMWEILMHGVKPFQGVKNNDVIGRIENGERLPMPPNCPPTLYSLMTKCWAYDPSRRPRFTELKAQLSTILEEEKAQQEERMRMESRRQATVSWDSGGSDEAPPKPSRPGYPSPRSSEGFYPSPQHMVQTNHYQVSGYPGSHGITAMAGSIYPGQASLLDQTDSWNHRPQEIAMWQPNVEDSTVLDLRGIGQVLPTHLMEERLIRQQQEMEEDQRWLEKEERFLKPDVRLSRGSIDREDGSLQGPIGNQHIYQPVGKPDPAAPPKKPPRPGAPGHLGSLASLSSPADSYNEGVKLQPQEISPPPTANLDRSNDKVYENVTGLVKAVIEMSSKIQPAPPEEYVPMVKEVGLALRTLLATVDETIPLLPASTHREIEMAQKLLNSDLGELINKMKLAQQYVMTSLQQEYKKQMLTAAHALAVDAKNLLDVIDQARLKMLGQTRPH

[6] = target: T5, ALK tyrosine kinase receptor (Homo sapiens, UniProt Q9UM73); experiment: Inhibition of recombinant ALK (unknown origin) assessed as incorporation of [gamma-33P]-ATP into substrate at 10 uM by radiometric assay; procedure, shortened: as §1
[7] = target: T4, Focal adhesion kinase 1; experiment: Inhibition of recombinant FAK (unknown origin) assessed as incorporation of [gamma-33P]-ATP into substrate by radiometric assay; procedure, shortened: as §1
[8] = target: T1, Proto-oncogene tyrosine-protein kinase Src; experiment: Inhibition of recombinant SRC (unknown origin) using casein as substrate assessed as incorporation of [gamma-33P]-ATP into substrate by radiometric assay
[9] = target: T5, ALK tyrosine kinase receptor; experiment: Inhibition of recombinant ALK (unknown origin) assessed as incorporation of [gamma-33P]-ATP into substrate by radiometric assay
[10] = target: Hepatocyte growth factor receptor (Homo sapiens, UniProt P08581); experiment: Inhibition of wild type MET (unknown origin) assessed as incorporation of [gamma-33P]-ATP into substrate by radiometric assay
[11] = target: Serine/threonine-protein kinase Nek6 (Homo sapiens, UniProt Q9HC98); experiment: Inhibition of recombinant NEK6 (unknown origin) assessed as incorporation of [gamma-33P]-ATP into substrate by radiometric assay; procedure, shortened: as §1
[12] = target: Serine/threonine-protein kinase PLK1 (Homo sapiens, UniProt P53350); experiment: Inhibition of recombinant PLK1 (unknown origin) using casein as substrate assessed as incorporation of [gamma-33P]-ATP into substrate by radiometric assay
[13] = target: Aurora kinase B (Homo sapiens, UniProt Q96GD4); experiment: Inhibition of recombinant aurora kinase B (unknown origin) using tetra(LRRWSLG) as substrate assessed as incorporation of [gamma-33P]-ATP into substrate by radiometric assay
[14] = target: T6, NUAK family SNF1-like kinase 1 (Homo sapiens, UniProt O60285); experiment: Inhibition of recombinant ARK5 (unknown origin) assessed as incorporation of [gamma-33P]-ATP into substrate by radiometric assay; procedure, shortened: as §1
T6 sequence (O60285 whole entry): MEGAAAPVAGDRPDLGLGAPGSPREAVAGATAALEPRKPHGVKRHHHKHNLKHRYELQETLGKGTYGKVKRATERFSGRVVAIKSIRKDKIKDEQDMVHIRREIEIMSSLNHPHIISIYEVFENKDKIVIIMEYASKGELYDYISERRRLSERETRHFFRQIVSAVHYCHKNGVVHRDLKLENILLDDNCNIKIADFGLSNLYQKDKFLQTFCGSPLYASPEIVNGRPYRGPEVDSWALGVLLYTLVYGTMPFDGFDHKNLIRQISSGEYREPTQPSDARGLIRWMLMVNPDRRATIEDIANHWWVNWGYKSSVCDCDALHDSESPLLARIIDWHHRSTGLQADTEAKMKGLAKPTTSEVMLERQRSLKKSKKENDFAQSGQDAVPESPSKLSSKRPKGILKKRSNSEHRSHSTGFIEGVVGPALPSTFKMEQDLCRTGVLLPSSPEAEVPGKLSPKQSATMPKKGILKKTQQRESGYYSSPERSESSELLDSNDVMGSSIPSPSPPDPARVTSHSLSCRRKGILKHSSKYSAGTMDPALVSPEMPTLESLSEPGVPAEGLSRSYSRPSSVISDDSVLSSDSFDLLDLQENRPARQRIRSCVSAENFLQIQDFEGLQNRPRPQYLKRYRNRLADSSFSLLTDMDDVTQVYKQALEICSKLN

[15] = target: T3, Insulin-like growth factor 1 receptor; experiment: Inhibition of recombinant IGF1R (unknown origin) using Poly (Glu,Tyr) 4:1 as substrate assessed as incorporation of [gamma-33P]-ATP into substrate by radiometric assay
[16] = target: Dual specificity mitogen-activated protein kinase kinase 1 (Homo sapiens, UniProt Q02750); experiment: Inhibition of wild type MEK1 (unknown origin) assessed as incorporation of [gamma-33P]-ATP into substrate by radiometric assay
[17] = target: Serine/threonine-protein kinase N1 (Homo sapiens, UniProt Q16512); experiment: Inhibition of recombinant PRK1 (unknown origin) using casein as substrate assessed as incorporation of [gamma-33P]-ATP into substrate by radiometric assay; procedure, shortened: as §1
[18] = target: T7, Tyrosine-protein kinase receptor UFO (Homo sapiens, UniProt P30530); experiment: Inhibition of recombinant AXL (unknown origin) assessed as incorporation of [gamma-33P]-ATP into substrate by radiometric assay
T7 sequence (P30530 whole entry): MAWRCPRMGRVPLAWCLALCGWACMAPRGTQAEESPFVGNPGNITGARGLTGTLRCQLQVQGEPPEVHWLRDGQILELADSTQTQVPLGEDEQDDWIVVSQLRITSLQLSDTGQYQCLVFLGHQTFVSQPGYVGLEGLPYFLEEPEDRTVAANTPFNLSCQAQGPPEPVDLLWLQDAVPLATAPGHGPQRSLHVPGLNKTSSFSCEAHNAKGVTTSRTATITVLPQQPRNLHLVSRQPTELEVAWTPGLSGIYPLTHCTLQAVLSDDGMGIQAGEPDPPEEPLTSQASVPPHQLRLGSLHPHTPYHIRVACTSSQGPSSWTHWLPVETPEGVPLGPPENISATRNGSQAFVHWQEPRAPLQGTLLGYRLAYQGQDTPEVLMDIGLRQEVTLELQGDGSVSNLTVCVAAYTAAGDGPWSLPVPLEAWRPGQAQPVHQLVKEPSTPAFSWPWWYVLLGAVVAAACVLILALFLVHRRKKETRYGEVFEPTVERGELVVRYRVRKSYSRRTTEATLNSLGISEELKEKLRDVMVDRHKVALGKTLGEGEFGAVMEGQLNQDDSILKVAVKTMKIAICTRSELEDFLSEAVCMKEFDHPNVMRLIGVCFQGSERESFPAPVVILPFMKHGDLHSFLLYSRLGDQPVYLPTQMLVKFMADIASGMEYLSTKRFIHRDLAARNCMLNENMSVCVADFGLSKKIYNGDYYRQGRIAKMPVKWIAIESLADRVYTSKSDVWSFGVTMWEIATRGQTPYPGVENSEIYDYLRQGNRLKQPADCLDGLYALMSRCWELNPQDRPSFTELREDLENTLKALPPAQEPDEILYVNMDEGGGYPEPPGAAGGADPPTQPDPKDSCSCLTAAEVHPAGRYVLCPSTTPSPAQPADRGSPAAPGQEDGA

[19] = target: T2, Vascular endothelial growth factor receptor 2; experiment: Inhibition of recombinant VEGFR2 (unknown origin) using poly(Glu,Tyr)4:1 as substrate assessed as incorporation of [gamma-33P]-ATP into substrate by radiometric assay; procedure, shortened: as §1
[20] = target: Serine/threonine-protein kinase pim-1 (Homo sapiens, UniProt P11309); experiment: Inhibition of recombinant PIM1 (unknown origin) assessed as incorporation of [gamma-33P]-ATP into substrate by radiometric assay; procedure, shortened: as §1
[21] = target: RAC-alpha serine/threonine-protein kinase (Homo sapiens, UniProt P31749); experiment: Inhibition of recombinant AKT1 (unknown origin) using GSK3 (14 to 27) as substrate assessed as incorporation of [gamma-33P]-ATP into substrate by radiometric assay; procedure, shortened: as §1
[22] = target: T8, Serine/threonine-protein kinase Nek2 (Homo sapiens, UniProt P51955); experiment: Inhibition of recombinant NEK2 (unknown origin) assessed as incorporation of [gamma-33P]-ATP into substrate by radiometric assay
T8 sequence (P51955 whole entry): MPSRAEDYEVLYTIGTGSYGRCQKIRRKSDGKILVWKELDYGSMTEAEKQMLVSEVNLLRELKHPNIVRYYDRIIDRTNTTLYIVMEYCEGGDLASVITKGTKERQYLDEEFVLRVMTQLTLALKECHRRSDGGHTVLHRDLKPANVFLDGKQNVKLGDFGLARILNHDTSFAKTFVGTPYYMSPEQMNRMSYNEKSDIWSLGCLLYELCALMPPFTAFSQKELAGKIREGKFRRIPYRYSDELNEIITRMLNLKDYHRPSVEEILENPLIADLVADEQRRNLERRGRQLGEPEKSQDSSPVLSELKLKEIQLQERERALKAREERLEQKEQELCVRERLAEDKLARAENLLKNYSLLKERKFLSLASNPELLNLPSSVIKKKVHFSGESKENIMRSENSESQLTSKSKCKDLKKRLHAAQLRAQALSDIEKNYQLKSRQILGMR

Chain of Serine/threonine-protein kinase pim-1 (P11309 whole entry): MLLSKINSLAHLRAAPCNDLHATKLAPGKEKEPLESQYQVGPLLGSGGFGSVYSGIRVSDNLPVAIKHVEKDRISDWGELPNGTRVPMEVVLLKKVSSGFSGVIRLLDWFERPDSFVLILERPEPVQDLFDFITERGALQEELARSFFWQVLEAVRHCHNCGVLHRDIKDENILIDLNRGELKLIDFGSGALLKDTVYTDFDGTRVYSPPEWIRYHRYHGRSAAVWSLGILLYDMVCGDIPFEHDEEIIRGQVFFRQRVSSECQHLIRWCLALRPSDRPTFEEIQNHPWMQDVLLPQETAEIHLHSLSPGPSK
T3 sequence (P08069 31-736 limits assumed): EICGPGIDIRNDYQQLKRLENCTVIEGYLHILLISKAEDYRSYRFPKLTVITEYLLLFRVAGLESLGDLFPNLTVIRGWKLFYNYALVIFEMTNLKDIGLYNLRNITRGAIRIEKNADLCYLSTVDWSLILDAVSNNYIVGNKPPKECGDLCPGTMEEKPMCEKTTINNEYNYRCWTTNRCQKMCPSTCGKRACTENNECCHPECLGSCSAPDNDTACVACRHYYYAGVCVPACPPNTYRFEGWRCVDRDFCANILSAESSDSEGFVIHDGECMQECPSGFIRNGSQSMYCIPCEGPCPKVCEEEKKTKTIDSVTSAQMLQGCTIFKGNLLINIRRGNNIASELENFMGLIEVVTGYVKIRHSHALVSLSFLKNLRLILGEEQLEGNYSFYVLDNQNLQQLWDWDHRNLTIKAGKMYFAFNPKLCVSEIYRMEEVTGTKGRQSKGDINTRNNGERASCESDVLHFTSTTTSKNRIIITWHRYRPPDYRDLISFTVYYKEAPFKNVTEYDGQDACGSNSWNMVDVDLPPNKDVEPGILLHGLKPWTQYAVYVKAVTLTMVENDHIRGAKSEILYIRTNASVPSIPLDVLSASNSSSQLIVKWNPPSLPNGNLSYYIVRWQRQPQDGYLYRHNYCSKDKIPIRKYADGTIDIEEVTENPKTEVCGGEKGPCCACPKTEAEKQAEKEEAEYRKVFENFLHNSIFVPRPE
T3 sequence (P08069 741-1367 limits assumed): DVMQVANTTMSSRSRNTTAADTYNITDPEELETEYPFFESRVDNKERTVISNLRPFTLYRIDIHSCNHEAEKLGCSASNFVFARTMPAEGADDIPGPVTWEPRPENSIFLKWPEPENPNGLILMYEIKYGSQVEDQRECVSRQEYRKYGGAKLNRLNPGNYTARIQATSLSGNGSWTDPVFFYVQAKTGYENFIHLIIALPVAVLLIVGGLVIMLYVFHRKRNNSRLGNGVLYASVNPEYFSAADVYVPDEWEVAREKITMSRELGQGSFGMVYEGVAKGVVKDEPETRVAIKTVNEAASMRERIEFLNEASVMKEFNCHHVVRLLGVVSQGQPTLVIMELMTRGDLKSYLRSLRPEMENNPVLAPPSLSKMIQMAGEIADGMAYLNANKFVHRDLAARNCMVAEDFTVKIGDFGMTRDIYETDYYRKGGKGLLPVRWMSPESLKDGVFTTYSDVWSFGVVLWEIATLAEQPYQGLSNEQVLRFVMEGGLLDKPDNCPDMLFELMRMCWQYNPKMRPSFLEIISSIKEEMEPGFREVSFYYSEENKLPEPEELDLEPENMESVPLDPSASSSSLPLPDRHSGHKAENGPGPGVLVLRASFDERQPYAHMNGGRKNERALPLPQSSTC
Chain of Dual specificity mitogen-activated protein kinase kinase 1 (Q02750 whole entry): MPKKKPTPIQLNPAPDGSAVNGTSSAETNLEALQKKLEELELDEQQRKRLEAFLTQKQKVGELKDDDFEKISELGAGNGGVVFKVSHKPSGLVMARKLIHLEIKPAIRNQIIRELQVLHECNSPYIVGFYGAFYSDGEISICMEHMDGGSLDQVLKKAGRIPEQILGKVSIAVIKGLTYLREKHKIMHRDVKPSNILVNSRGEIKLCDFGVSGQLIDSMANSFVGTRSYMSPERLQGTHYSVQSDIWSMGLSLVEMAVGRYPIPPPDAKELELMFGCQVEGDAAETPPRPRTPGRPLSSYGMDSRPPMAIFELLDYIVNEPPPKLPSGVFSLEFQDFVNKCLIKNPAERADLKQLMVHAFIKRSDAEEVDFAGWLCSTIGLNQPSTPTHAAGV
Chain of Hepatocyte growth factor receptor (P08581 whole entry): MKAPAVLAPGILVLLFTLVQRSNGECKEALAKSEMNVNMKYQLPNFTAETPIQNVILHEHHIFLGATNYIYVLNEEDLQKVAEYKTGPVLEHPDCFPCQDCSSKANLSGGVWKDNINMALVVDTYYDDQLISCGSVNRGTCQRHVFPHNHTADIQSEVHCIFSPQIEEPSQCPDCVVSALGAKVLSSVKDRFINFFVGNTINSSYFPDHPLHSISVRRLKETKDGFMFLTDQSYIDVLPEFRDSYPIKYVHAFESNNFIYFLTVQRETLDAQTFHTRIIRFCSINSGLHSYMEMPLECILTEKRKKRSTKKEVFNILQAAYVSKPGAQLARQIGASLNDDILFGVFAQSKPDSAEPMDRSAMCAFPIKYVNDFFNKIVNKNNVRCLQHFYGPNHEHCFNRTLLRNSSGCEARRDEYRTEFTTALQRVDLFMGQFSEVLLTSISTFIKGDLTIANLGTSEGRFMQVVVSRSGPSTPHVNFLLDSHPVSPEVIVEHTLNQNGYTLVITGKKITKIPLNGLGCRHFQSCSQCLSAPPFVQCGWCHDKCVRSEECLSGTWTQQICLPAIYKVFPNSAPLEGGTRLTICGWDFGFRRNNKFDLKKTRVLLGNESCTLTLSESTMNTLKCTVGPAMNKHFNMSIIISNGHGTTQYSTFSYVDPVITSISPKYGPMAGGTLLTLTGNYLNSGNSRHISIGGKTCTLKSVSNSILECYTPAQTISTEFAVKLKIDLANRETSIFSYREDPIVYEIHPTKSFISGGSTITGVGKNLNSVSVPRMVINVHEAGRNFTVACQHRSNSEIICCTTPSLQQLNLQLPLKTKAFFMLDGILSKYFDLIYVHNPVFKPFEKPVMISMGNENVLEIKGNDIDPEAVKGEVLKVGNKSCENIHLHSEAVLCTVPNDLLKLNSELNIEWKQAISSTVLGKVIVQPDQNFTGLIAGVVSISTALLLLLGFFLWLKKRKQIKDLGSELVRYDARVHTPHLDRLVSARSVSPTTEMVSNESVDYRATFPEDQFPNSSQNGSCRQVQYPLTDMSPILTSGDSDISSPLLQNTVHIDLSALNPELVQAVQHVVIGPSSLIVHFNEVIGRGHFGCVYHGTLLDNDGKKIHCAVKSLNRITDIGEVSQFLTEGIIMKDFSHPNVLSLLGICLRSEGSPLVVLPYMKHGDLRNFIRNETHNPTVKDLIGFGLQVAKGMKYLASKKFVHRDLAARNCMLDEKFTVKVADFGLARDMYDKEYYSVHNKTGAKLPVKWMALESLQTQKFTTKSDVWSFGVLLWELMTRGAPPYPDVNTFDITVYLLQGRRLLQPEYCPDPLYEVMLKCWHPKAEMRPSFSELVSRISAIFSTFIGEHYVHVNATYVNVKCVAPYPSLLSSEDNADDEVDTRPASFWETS
T1 sequence (P12931 2-536 limits assumed): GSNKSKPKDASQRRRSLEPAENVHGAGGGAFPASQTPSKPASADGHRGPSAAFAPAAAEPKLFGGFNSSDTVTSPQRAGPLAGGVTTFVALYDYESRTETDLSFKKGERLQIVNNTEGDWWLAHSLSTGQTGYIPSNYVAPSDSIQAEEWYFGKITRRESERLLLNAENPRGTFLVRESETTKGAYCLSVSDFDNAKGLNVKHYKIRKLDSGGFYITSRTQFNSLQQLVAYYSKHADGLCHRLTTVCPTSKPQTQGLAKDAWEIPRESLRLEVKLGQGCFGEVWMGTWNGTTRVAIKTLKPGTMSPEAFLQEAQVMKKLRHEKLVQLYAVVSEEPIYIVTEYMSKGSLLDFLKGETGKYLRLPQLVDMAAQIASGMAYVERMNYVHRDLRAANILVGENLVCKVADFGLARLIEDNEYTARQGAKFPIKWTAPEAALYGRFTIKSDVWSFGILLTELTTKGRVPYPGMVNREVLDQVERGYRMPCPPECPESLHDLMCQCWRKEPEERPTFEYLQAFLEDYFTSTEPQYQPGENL

SMILES | inhibition [1] | inhibition [2] | IC50 [3] [µM] | inhibition [4] | inhibition [5] | inhibition [6] | IC50 [7] [µM] | IC50 [8] [µM] | IC50 [9] [µM] | IC50 [10] [µM] | IC50 [11] [µM] | IC50 [12] [µM] | IC50 [13] [µM] | IC50 [14] [µM] | IC50 [15] [µM] | IC50 [16] [µM] | IC50 [17] [µM] | IC50 [18] [µM] | IC50 [19] [µM] | IC50 [20] [µM] | also measured
CC1=CCC[C@H]2[C@](C)(CC3=C(O)C(=O)C=C(NCCc4ccc(O)cc4)C3=O)[C@@H](C)CC[C@@]12C | Active | Active | 1.7 | Active | Active | Active |  |  |  |  |  |  |  |  |  |  |  |  |  |  | 
CC1=CCC[C@H]2[C@](C)(CC3=C(O)C(=O)C=C(NCCC(C)C)C3=O)[C@@H](C)CC[C@@]12C |  |  | 1.3 |  |  |  | 3.03 | 2.2 | 0.97 | 40.3 | 90.8 | 100 | 61 | > 100 | 1.94 | > 100 | > 100 | > 100 | 2.22 | 62.6 | IC50 [21]: 73.2 µM; IC50 [22]: 29.9 µM
COc1cc2nc(C)oc2c(C[C@]2(C)[C@@H](C)CC[C@@]3(C)C(C)=CCC[C@@H]23)c1O |  |  | > 10 |  |  |  | 7.78 | 19.7 | 3.38 | > 100 | > 100 | > 100 | > 100 | > 100 | 3.31 | > 100 | > 100 | 14.7 | 3.66 | > 100 | IC50 [21]: > 100 µM; IC50 [22]: > 100 µM
COC(=O)c1cc(O)c(O)c(C[C@]2(C)[C@@H](C)CC[C@@]3(C)C(C)=CCC[C@@H]23)c1 |  |  | > 10 |  |  |  | 4.56 | 8.62 | 2.19 | 3.12 | 7.72 | 21.7 | 3.89 | 29.4 | 11.8 | > 100 | > 100 | 13.1 | 4.81 | 20.3 | IC50 [21]: 48.4 µM; IC50 [22]: 14.7 µM
CSCCCNC1=CC(=O)C(O)=C(C[C@]2(C)[C@@H](C)CC[C@@]3(C)C(C)=CCC[C@@H]23)C1=O | Active | Active | 1.8 | Active | Active | Active |  |  |  |  |  |  |  |  |  |  |  |  |  |  | 
CC1=CCC[C@H]2[C@](C)(CC3=C(O)C(=O)C=C(NCCc4c[nH]c5ccccc45)C3=O)[C@@H](C)CC[C@@]12C | Active | Active | 3.7 | Active | Active | Active |  |  |  |  |  |  |  |  |  |  |  |  |  |  | 
CC1=CCC[C@H]2[C@](C)(Cc3c4oc(C)nc4cc4nc(C)oc34)[C@@H](C)CC[C@@]12C |  |  | > 10 | Active | Active | Active |  |  |  |  |  |  |  |  |  |  |  |  |  |  | 
CC1=CCC[C@H]2[C@](C)(CC3=C(O)C(=O)C=C(NCCc4ccccc4)C3=O)[C@@H](C)CC[C@@]12C | Active | Active | 1.1 | Active | Active | Active |  |  |  |  |  |  |  |  |  |  |  |  |  |  | 
